Calls of active or inactive are those of the source. The rule behind the calls is not given here.
How the values were obtained:
[1] = Ratio of hemicholinium-3 LD50 to compound LD50 for toxicity in ip dosed Charles River CD-1 albino mouse measured within 5 mins; assay type: organism-based; settings: CD-1, mouse, in vivo
Mus musculus [2] = assay: Toxicity in ip dosed Charles River CD-1 albino mouse assessed as increase of peristalsis of small intestine; assay type: organism-based; settings: in vivo
Mus musculus [3] = assay: Toxicity in ip dosed Charles River CD-1 albino mouse assessed as reduction of cardiac contraction; assay type: organism-based, Heart; settings: in vivo
[4] = target: T1, Acetylcholinesterase (Bos taurus) (UniProt P23795); assay: Binding affinity to bovine erythrocyte acetylcholinesterase in water at pH 7.4 at 100 x 10^-5 M measured immediately by UV-spectra analysis
T1 sequence (whole entry): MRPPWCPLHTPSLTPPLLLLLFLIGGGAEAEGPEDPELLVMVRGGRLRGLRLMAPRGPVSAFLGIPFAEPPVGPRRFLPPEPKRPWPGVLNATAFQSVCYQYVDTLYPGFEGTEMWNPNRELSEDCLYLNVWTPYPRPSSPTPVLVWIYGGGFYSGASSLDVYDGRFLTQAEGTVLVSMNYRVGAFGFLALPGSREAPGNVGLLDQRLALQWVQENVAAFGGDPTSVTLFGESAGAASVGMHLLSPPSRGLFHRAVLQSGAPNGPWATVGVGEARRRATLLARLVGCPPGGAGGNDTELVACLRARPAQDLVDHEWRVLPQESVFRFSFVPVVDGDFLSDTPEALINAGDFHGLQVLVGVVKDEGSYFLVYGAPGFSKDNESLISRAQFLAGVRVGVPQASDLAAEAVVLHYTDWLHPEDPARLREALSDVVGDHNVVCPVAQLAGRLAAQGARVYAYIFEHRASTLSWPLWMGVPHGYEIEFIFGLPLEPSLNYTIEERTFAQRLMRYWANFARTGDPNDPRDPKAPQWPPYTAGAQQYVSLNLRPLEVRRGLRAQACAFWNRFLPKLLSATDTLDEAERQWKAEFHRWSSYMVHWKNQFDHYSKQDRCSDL
In short: (§1)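 Test solutions 100 × 10⁻⁵ M in pH 7.4 buffered water. UV spectrum recorded against identically buffered water reference. 0.1 ml of bovine erythrocyte acetylcholinesterase (40 μ/ml, pH 7.4 buffer) was added to 1-ml sample and reference, giving an enzyme level similar to blood. Spectrum recorded immediately, then again after incubation at 37° for 6 h. Shift in λmax was read.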

Mus musculus [5] = assay: (§2) Toxicity in ip dosed Charles River CD-1 albino mouse measured within 5 mins; assay type: organism-based; settings: mouse, in vivo, 5 min
[6] = as §2; assay type: organism-based; settings: CD-1, mouse, in vivo
[7] = Chemical stability of the compound in deuterium oxide solutions at slightly acidic condition up to 48 hrs by NMR analysis; assay type: physicochemical
[8] = target: T1, Acetylcholinesterase (Bos taurus); assay: Binding affinity to bovine erythrocyte acetylcholinesterase in water at pH 7.4 at 100 x 10^-5 M up to 6 hrs by UV-spectra analysis; in short: as §1
[9] = Toxicity in ip dosed Charles River CD-1 albino mouse assessed as mortality at >LD95 in presence of neostigmine; assay type: organism-based; settings: CD-1, mouse, in vivo, read-out: Activity
In short: (§3)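 CD-1 male mice. Choline (20 mg/kg) or neostigmine (0.2 mg/kg) was given ip 1 min before an ip >LD95 dose of compound in saline. Read-out was % mortality.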

[10] = Chemical stability of the compound in water at pH 7.4 up to 48 hrs by NMR analysis; assay type: physicochemical; settings: buffer, pH 7.4, 48 h
[11] = Toxicity in ip dosed Charles River CD-1 albino mouse assessed as mortality at >LD95 in presence of choline; assay type: organism-based; settings: CD-1, mouse, in vivo, read-out: Activity; in short: as §3
[12] = Chemical stability of the compound in water at slightly acidic condition up to 48 hrs by NMR analysis; assay type: physicochemical; settings: buffer
[13] = Chemical stability of the compound in deuterium oxide solutions at pH 7.4 up to 48 hrs by NMR analysis; assay type: physicochemical; settings: buffer, pH 7.4, 48 h

SMILES | selectivity ratio at 5 min [1] | Activity (Mus musculus [2]) | Activity (Mus musculus [3]) | Activity [4] | LD95 (Mus musculus [5]) | LD50 at 5 min [6] | Stability [7] | Activity [8] | mortality [9] | Stability [10] | mortality [11] | Stability [12] | Stability [13]
CC(=O)OCC[N+](C)(C)CC(=O)c1ccc(-c2ccc(C(=O)C[N+](C)(C)CCOC(C)=O)cc2)cc1.[Br-].[Br-] | 1 | Toxic | Non-toxic | Active | 0.4 mg/kg | 0.125 mg/kg | – | – | – | – | – | – | –
CC(=O)CCC[N+](C)(C)CC(=O)c1ccc(-c2ccc(C(=O)C[N+](C)(C)CCCC(C)=O)cc2)cc1.[Br-].[Br-] | 23.8 | Toxic | Non-toxic | – | 4.6 mg/kg | 3.1 mg/kg | Stable | inactive | 70% | Stable | 0% | Stable | Stable
CCCCC[N+](C)(C)CC(=O)c1ccc(-c2ccc(C(=O)C[N+](C)(C)CCCCC)cc2)cc1.[Br-].[Br-] | 43.1 | Toxic | Non-toxic | – | 5.8 mg/kg | 5.6 mg/kg | Stable | inactive | 80% | Stable | 30% | Stable | Stable
C[N+]1(C)CCOC(O)(c2ccc(-c3ccc(C4(O)C[N+](C)(C)CCO4)cc3)cc2)C1 (configuration not stated) [HEMICHOLINIUM-3] | – | Toxic | Non-toxic | – | 0.2 mg/kg | 0.13 mg/kg | – | inactive | – | – | – | – | –
CCOCC[N+](C)(C)CC(=O)c1ccc(-c2ccc(C(=O)C[N+](C)(C)CCOCC)cc2)cc1.[Br-].[Br-] | 14.2 | Toxic | Non-toxic | – | 2.67 mg/kg | 1.84 mg/kg | Stable | inactive | 80% | Stable | 0% | Stable | Stable

— ChEMBL document CHEMBL3272057, “Synthesis and structure-toxicity relationships of three new stable analogues of acetyl-seco-hemicholinium-3” (J Med Chem, 1976)
